The sample as a whole holds a higher share of hits than the screen did.
Fibroblast inh: blocks proliferation of human lung fibroblasts | viability, % at 10 µM | 1.1% of 85,000 active | LL 47 human lung fibroblast viability, ATP luminescence; hits give low values;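 active means viability at or below 50% in the single dose screen; inactive means viability above 50%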;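 further: compound exposure lasted 72 h before the ATP readout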
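Test system: LL 47 human lung fibroblasts; Quantity: 1,150 cells/well; Buffer or medium: IMEM plus 15% FBS; Dosing: tenfold compound dosing solution, DMSO at 0.1%; Timing: overnight cell rest, 72 h compound treatment at 37 °C; Detection: ATP-based CellTiter-Glo luminescent readout; Read-out basis: viability percentage against median untreated-cell control; Controls: cell-only wells, no compound.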
H69AR growth 86K: blocks growth of human H69AR lung tumor cells | 6% of 85,000 active | H69AR lung tumor viability, ATP luminescence, 72 h; hits give low values | viability, % at 10 µM;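 active means viability at or below 40%; inactive means viability above 40%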;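 further: multidrug resistant small cell line overexpressing MRP-1 efflux transporter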
bCat KO growth: beta-catenin-lacking colon tumor cell growth suppression | HCT116 beta-catenin knockout viability, CellTiter-Glo, 60 h; hits give low values | viability, % at 10 µM | 1.5% of 140,000 active;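 active means viability at or under a set limit, the compound median less 4 SD, cut at about 6% in these data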
PTEN del growth: suppresses growth of cells with PTEN deletion; HCT116 PTEN-null viability, CellTiter-Glo, 60 h; hits give low values; viability, % at 10 µM; 1.2% of 140,000 active; AID 827;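 active means viability at or below a set limit, 4 SD under the median of all tested compounds, cut at about 3.7% in these data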;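 further: PTEN knockout HCT116 line with beta catenin targeted HCT116 as companion control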
HUVEC inhibit: human endothelial cell proliferation inhibition; viability, % at 10 µM (by protocol); 1.1% of 86,000 active; HUVEC proliferation, CellTiter-Glo luminescence, 72 h; hits give low values;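 active means viability at or below 30%; inactive means viability above 30%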
Hits are given with their value; 0 = inactive; - = no result shown.

SMILES	Fibroblast inh	H69AR growth 86K	bCat KO growth	PTEN del growth	HUVEC inhibit
CCOC(=O)c1c(NC(=O)Cn2nc(C(F)(F)F)cc2C)sc(C)c1C	-	-	0	0	-
O=C(N/N=C/c1ccc([N+](=O)[O-])s1)c1cccnc1	-	-	3.3	2.8	-
CCOC(=O)c1c(C)oc2c1c(C(c1ccncc1)N1CCOCC1)c(O)c1ccccc12 (centres undefined)	0	0.9	0	0	0
COc1ccc(OCCn2c(NC(=O)c3ccco3)nc3ccccc32)cc1	0	39.4	0	0	0
Oc1ccc(N=C/C=C/c2cccc(Br)c2)cc1-c1nc2ccccc2s1	-	-	5.1	0	-
CCc1ccc(/C=N/n2c(C)cc(C)c(C#N)c2=O)cc1	-	-	0	0	-
Cc1ccc(C)c(C(=O)CN2C(=O)NC3(CCC(C)CC3)C2=O)c1 (centres undefined)	-	-	0	0	-
COC(=O)N/N=C/c1cccc(OCCSc2ccc(Cl)cc2)c1	-	-	0	0	-
Cc1cc(C)c2ccc(N)nc2c1O	9.4	14	3.8	0	0
CCOc1ccc2nc(NCCNC(=O)Nc3ccccc3)c(C#N)cc2c1	0	28.1	0	0	0
O=C1c2cccc(OCC(=O)N3N=C(c4cccs4)CC3c3ccc(F)cc3)c2CCN1Cc1cccnc1 (centres undefined)	-	-	0	0	-
O=C(NNc1cc(N2CCOCC2)nc(N2CCOCC2)n1)C12CC3CC(CC(C3)C1)C2	-	-	0	0	-
O=C1c2ccccc2-c2onc3ccc(Oc4ccccc4)c1c23	2.8	2.1	1.9	1.5	4.4
CCOc1cc(C2Nc3cccc4cccc(c34)N2)ccc1O	0	36	0	0	0
CCN(CC)S(=O)(=O)c1ccc2c(c1)C(=NO)c1cc(S(=O)(=O)N(CC)CC)ccc1-2	38	2.6	1.3	2.8	4.3
COc1ccc(CN2CCN(CC(O)Cn3c4ccccc4c4ccccc43)CC2)cc1 (centres undefined)	-	-	0	0	-
COCCn1c(=NC(=O)c2nc3ccccc3s2)sc2cc(S(C)(=O)=O)ccc21	-	-	0	0	-
NS(=O)(=O)c1ccc(N/N=C2/CCCCC2C2CCCCC2)c([N+](=O)[O-])c1 (centres undefined)	-	-	1.7	2.5	-
CC1=C(C(=O)OCC(Br)(Br)Br)C(c2ccc(Br)cc2)NC(=O)N1CCCC(=O)O (centres undefined)	-	-	0	0	-
CCC(C)(C)n1nnnc1C(c1cc2cc(C)cc(C)c2[nH]c1=O)N1CCN(Cc2ccc3c(c2)OCO3)CC1 (centres undefined)	25	8.6	0	0	0
COc1cc2c(cc1NC(=O)Cc1ccc(C)cc1)oc1ccccc12	-	-	0	0	-
Cc1c(Cl)cccc1-n1c(SCC(=O)NCc2cccs2)nnc1-c1ccncc1	0	0	0	0	0
O=C1CC(Sc2nnc(-c3ccccc3O)o2)C(=O)N1c1ccccc1 (centres undefined)	2.4	1.7	0	0	0
Cn1c(=O)c2c(ncn2CC(=O)N/N=C/c2ccc(Br)s2)n(C)c1=O	-	-	0	0	-
CCOc1ccc(OCc2cccc(C(=O)Nc3ccc(CN4CCCCC4)cc3)c2)cc1	-	-	1.5	1.9	-
SMILES	Fibroblast inh	H69AR growth 86K	bCat KO growth	PTEN del growth	HUVEC inhibit
COC(=O)C(C)Sc1nc2c(c(-c3ccc(OC)cc3)c1C#N)-c1ccccc1C2=O (centres undefined)	0	34	-	-	0
O=C(NCc1ccco1)C1CCN(S(=O)(=O)Cc2ccccc2)CC1	0	0	0.7	0.5	0
O=C(Nc1ncnc2sc3c(c12)CCC3)c1ccco1	0	0	0	0	0
COc1ccccc1C(=O)Oc1cc(N)n(S(=O)(=O)c2ccc(C)cc2)n1	-	-	0	0	-
CS(=O)(=O)c1ccc(Sc2nc3ccccc3s2)c([N+](=O)[O-])c1	-	-	0	0	-
CCCC(=O)NC(c1ccccc1Cl)c1c(O)ccc2ccccc12 (centres undefined)	-	-	0	0	-
COc1ccc(NC(=O)C(=O)NCCO)cc1Cl	-	-	0	0	-
CN(C)CCCn1c(SCC(=O)Nc2sc3c(c2C#N)CCCC3)nnc1-c1ccncc1	-	-	0	0	-
Cc1c(NC(=O)c2cc3nc(-c4ccc(Cl)cc4)cc(C(F)(F)F)n3n2)c(=O)n(-c2ccccc2)n1C	0	18	0	0	0
CCOC(=O)/C(C#N)=C1/C=CN(c2ccccc2)C=N1	0	39	0	0	0
Brc1ccc(C2=CC(c3cccs3)n3ncnc3N2)cc1 (centres undefined)	0	0	0	0	0
COc1ccc(NC(=O)NC23CC4(C)CC(C)(CC(C)(C4)C2)C3)cc1	-	-	0	0	-
O=C(Nc1ccc2c(c1)CCC2)c1cnn2c1NC(c1ccco1)CC2C(F)(F)F (centres undefined)	37	30	0	0	0
Cc1ccc(-c2nc3n(n2)Cc2ccccc2-3)cc1	0	0	0	0	0
O=C(Nc1ccc2cn[nH]c2c1)c1ccc(Cl)c(S(=O)(=O)N2CCOCC2)c1	-	-	0	0	-
O=C(c1nn(Cc2ccccc2)c(=O)c2ccccc12)N1CCN(C/C=C/c2ccccc2)CC1	0	31	0	0	0
Cc1ccc(Cc2cnc(NC(=O)c3cccs3)s2)cc1	0	17	0	0	0
Cc1cccc(C)c1OCC(=O)Nc1cccc(-c2nnc(-c3ccccc3)o2)c1	-	-	0	0	-
CCN(CC)c1ccc(/C=c2/sc3nnc(-c4ccccc4C)n3c2=O)cc1	0	20	0	0	0
O=C(NC1CCCC1)c1cnn2c(C(F)(F)F)cc(-c3ccco3)nc12	0	32.8	0	0	0
COc1ccc(-n2cc(-c3ccccc3)c3c(N4CCN(CCO)CC4)ncnc32)cc1	0	0	0	0	29.8
O=C(COC(=O)c1ccc(Sc2ccccc2)c([N+](=O)[O-])c1)NC1CCCc2ccccc21 (centres undefined)	0	0	0	0	0
CCOC(=O)c1cc(NC(=O)CSCCO)ccc1Cl	0	15.3	0	0	0
Nc1c(C(=O)NCCN2CCOCC2)c2nc3ccccc3nc2n1CCc1ccccc1F	0	26	3.6	3.8	0
Cc1cc2c(c(=O)n1Cc1cccnc1)C(Cc1ccccc1)C(C#N)=C(N)O2 (centres undefined)	0	0	0	0	0
SMILES	Fibroblast inh	H69AR growth 86K	bCat KO growth	PTEN del growth	HUVEC inhibit
O=C(Nc1ccc(Cl)c(C(F)(F)F)c1)NC1CC2CCCC(C1)N2C1CC1 (centres undefined)	0	34.1	-	-	12.1
CC(C)c1ccc(CN2CC(C(=O)O)CC2=O)cc1 (centres undefined)	0	0	0	0	0
CCN(CC(=O)Nc1ccccc1OC)C(=O)COc1ccc2ccccc2c1	-	-	0	0	-
Cc1ccccc1-c1noc(-c2ccc(Cl)cc2)n1	0	0	0	0	0
O=C(Nc1ccccc1C(=O)Nc1ccc2c(c1)OCO2)c1ccco1	0	34	0	0	0
COCCNC(=S)N/N=C(\C)c1ccccc1O	-	-	4.2	0	-
CCC1=Nc2cc(C(=O)NCCCOC)ccc2Sc2ccccc21	0	32	0	0	0
Cc1cc(C=O)c2c(c1)C=CC1(Oc3ccccc3C(=O)N1C)O2 (centres undefined)	0	22	0	0	0
Nc1c(C(=O)NCc2ccc3c(c2)OCO3)c2nc3ccccc3nc2n1CCCN1CCOCC1	0	1.1	1.4	1.4	20
C(=N\Nc1ncnc2sc3c(c12)CCC3)/c1cccs1	-	-	2.1	2.5	-
CCSC1(SCC)N=C(N)C2(C#N)C(c3ccccc3)NC3=C(CCC3)C12C#N (centres undefined)	0	0	0	0	0

Screening data from PubChem.
